From paper PMC2758331 (Biochemistry, 2009)

Experiments:
mDia1-FH2 [1] = molecular target: T1, mDia1-FH2 (Mus musculus, UniProt O08808); test: pyrene-actin polymerization assay, actin assembly by mDia1-FH2; assay type: biochemical
Summary of the method: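 Recombinant mouse mDia1 FH2 domain (aa 748–1175) at 2.5 nM with 4 μM actin (5% pyrene-labelled), across a range of test compound concentrations. Polymerization followed by pyrene fluorescence (emission 410 nm). Signal corrected for quenching by the test compound. Dose-response curves calculated from the polymerization curves give IC50 and Hill coefficient.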

actin = actin (Oryctolagus cuniculus, UniProt P68135); test: spontaneous polymerization of actin alone; assay type: biochemical; conditions: concentrations up to 50 μM
mDia2-FH2 = mDia2-FH2 (Mus musculus, UniProt Q9Z207); test: pyrene-actin polymerization assay, actin assembly by mDia2-FH2; assay type: biochemical; conditions: potency and Hill coefficients
Sequence of mDia2-FH2 (Q9Z207 615-1013 limits assumed): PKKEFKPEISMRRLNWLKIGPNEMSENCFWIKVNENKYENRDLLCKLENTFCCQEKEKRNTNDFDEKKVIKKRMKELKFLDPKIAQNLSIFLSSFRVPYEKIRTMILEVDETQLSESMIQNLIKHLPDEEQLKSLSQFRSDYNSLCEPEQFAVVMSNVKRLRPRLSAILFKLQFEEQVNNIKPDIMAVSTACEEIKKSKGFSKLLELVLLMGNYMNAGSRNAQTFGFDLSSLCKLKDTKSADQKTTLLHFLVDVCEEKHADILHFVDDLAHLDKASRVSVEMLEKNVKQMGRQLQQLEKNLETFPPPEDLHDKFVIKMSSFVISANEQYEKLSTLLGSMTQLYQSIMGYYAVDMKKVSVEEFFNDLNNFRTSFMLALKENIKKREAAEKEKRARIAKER
Summary of the method: (§1)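 Pyrene-actin polymerization (emission read at 410 nm) driven by 2.5 nM mDia2-FH2, 20 nM INF2-(FH1-FH2) or 200 nM FRL1-(FH1-FH2), with the test compound titrated. Fluorescence corrected for compound quenching. Dose-response curves derived from the polymerization traces give IC50 and Hill coefficient.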

mDia3-FH2 [2] = molecular target: T2, mDia3-FH2 (Mus musculus, UniProt O70566); test: pyrene-actin polymerization assay, actin assembly by mDia3-FH2; assay type: biochemical; conditions: at any concentration tested
T2 sequence (O70566 625-1025 limits assumed): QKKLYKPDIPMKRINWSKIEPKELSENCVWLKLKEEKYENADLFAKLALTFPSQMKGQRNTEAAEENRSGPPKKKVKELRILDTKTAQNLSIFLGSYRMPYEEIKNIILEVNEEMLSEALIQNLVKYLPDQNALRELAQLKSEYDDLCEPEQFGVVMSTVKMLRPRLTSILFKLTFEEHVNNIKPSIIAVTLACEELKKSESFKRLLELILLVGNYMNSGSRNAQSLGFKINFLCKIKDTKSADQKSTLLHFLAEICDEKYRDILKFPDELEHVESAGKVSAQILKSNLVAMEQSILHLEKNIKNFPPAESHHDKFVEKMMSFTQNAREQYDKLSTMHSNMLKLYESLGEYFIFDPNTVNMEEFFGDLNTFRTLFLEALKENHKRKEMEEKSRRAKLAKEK
Summary of the method: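 Pyrene-actin polymerization (emission 410 nm) with mDia3-FH2 in two formats: 10 nM mDia3-FH2 in test compound titrations for dose-response curves (IC50, Hill coefficient), and 2.5 nM mDia3-FH2 with or without 50 μM test compound. Fluorescence corrected for compound quenching.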

FRL1-(FH1-FH2) = molecular target: T3, FRL1-(FH1-FH2) (Mus musculus, UniProt Q9JL26); test: pyrene-actin polymerization assay, actin assembly by FRL1; assay type: biochemical; conditions: at 50 μM
T3 sequence (Q9JL26 627-1018 limits assumed): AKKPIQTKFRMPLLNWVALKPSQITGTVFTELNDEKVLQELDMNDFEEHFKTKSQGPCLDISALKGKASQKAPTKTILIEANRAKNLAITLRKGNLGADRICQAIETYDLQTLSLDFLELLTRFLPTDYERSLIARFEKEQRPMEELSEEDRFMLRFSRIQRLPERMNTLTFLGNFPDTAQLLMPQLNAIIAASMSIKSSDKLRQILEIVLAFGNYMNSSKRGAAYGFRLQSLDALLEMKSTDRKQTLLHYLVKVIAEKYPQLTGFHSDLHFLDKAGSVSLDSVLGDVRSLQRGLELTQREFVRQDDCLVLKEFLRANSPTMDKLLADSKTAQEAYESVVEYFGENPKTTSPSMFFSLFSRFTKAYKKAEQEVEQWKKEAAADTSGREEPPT
Summary of the method: as §1

INF2-(FH1-FH2) = INF2-(FH1-FH2) (Mus musculus, UniProt Q0GNC1); test: pyrene-actin polymerization assay, actin assembly by INF2; assay type: biochemical; conditions: at saturating concentrations
Sequence of INF2-(FH1-FH2) (Q0GNC1 589-979 limits assumed): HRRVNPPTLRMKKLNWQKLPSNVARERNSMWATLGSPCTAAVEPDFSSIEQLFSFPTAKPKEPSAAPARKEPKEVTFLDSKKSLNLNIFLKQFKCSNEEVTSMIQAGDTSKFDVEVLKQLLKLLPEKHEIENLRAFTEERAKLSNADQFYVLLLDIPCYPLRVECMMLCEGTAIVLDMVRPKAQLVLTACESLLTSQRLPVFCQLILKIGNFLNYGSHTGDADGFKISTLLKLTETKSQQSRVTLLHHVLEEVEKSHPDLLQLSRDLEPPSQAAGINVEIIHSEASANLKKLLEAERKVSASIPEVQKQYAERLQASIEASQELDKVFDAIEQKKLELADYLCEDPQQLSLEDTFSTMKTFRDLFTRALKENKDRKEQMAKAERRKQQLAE
Summary of the method: as §1

mDia1-FH2 [3] = molecular target: T1, mDia1-FH2; test: equilibrium dialysis, direct binding to mDia1-FH2
mDia3-FH2 [4] = molecular target: T2, mDia3-FH2; test: equilibrium dialysis, direct binding to mDia3-FH2

T1 sequence (O08808 748-1175): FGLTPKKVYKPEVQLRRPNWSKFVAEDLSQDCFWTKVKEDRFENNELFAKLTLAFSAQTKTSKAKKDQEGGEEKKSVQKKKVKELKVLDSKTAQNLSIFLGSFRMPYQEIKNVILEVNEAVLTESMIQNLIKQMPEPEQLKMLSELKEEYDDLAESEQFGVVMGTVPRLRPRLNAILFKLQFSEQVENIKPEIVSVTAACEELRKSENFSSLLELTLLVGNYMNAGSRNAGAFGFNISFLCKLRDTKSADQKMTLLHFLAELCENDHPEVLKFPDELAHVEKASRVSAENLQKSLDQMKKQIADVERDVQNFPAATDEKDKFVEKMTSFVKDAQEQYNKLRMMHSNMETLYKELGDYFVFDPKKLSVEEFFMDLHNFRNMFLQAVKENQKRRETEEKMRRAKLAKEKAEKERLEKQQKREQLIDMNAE

O=S(=O)(O)c1cc(O)c2c(N=Nc3c(S(=O)(=O)O)cc4cc(S(=O)(=O)O)cc(O)c4c3O)cc(S(=O)(=O)O)cc2c1 [compound 1, 2-(8-hydroxy-3,6-disulfo-1-naphthylazo)-1,8-dihydroxy-naphthalene-3,6-disulfonic acid]
Hill coefficient, inhibition of actin assembly by mDia1-FH2 (mDia1-FH2 [1]): 2.4 | IC50 (mDia1-FH2 [1]): 490 nM | inhibitory effect toward polymerization of actin alone (actin): Neither 1 nor 2 shows any inhibitory effect

Nc1ccc(Br)cc1-c1nc2ccccc2[nH]c1=O [compound 2, 3-(2-amino-5-bromophenyl)-1H-quinoxalin-2-one]
Hill coefficient, inhibition of actin assembly by mDia1-FH2 (mDia1-FH2 [1]): 7.6 | IC50 (mDia1-FH2 [1]): 2100 nM | inhibition of filament assembly by mDia2-FH2 compared with mDia1-FH2 (in words) (mDia2-FH2): comparable | inhibitory activity toward actin assembly by mDia3-FH2 (in words) (mDia3-FH2 [2]): no inhibitory activity | inhibition of FRL1 (FRL1-(FH1-FH2)): incomplete | maximal inhibition of INF2 activity (INF2-(FH1-FH2)): ≤ 75% | inhibitory effect toward polymerization of actin alone (actin): Neither 1 nor 2 shows any inhibitory effect | binding to mDia1-FH2 by equilibrium dialysis (mDia1-FH2 [3]): effectively retained 2 in a dose-dependent manner | binding to mDia3-FH2 by equilibrium dialysis (mDia3-FH2 [4]): no binding
